What all share (assay type): functional
One assay concerns Botrytis cinerea. Briefly: Antifungal activity against Botrytis cinerea at 500 ug/ml relative to control. In outline: (§1)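 Pot culture test run as in the cited reference, with series compounds screened against five fungi: S. sclerotiorum (Lib.) de Bary, R. solani, F. oxysporum, C. cassiicola and B. cinerea. Culture plates were held at (24 ±1) °C. Commercial fungicides (dimehachlon, jinggangmycin, thiophanate methyl, chlorothalonil, pyrimethanil) served as controls under the same conditions.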

Another assay concerns Sclerotinia sclerotiorum. In words: Antifungal activity against Sclerotinia sclerotiorum (Lib.) de Bary at 500 ug/ml relative to control. In outline: as §1
The subject of a further assay is Rhizoctonia solani. Briefly: Antifungal activity against Rhizoctonia solani at 500 ug/ml relative to control. The method, boiled down:
as §1

A further assay concerns Corynespora cassiicola. Briefly: Antifungal activity against Corynespora cassiicola at 500 ug/ml relative to control. The method, boiled down: as §1
In another assay the test system is Fusarium oxysporum. Briefly: Antifungal activity against Fusarium oxysporum at 500 ug/ml relative to control. In outline:
as §1

These results are taken from ChEMBL document CHEMBL1152902, “Synthesis, antifungal activities and 3D-QSAR study of N-(5-substituted-1,3,4-thiadiazol-2-yl)cyclopropanecarboxamides” (2009).

Turning to `CC(C)c1nnc(NC(=O)C2CC2)s1`, the inhibition at 500 µg/mL in the assay on Botrytis cinerea turned out to be 42%; in the assay on Sclerotinia sclerotiorum, 47.7%; in the assay on Rhizoctonia solani, 11%; with Corynespora cassiicola it was 29.3%; in the assay on Fusarium oxysporum it was 20%.
Take `O=C(Nc1nnc(C2CC2)s1)C1CC1`: the inhibition at 500 µg/mL worked out at 66.6% with Botrytis cinerea; 26.7% in the assay with Sclerotinia sclerotiorum; 21% in the assay with Rhizoctonia solani; 13.3% in the assay on Corynespora cassiicola; 37% in the assay with Fusarium oxysporum.
As to `O=C(Nc1nnc(-c2ccc([N+](=O)[O-])cc2)s1)C1CC1`, the inhibition at 500 µg/mL was 30.3% in the assay on Botrytis cinerea; 43.1% in the assay on Sclerotinia sclerotiorum; 16% in the assay with Rhizoctonia solani; 18.6% with Corynespora cassiicola; 13% with Fusarium oxysporum.
On the same counts, the results for `COc1ccc(-c2nnc(NC(=O)C3CC3)s2)cc1` are 79.4%, 33%, -9%, 33.3% and 12%.
Consider `O=C(Nc1nncs1)C1CC1`, for which the inhibition at 500 µg/mL came to 83.7% with Botrytis cinerea; 24% in the assay with Sclerotinia sclerotiorum; 37% with Rhizoctonia solani; 22.5% in the assay on Corynespora cassiicola; 17% in the assay on Fusarium oxysporum.
With `Cc1nnc(NC(=O)C2CC2)s1`, the inhibition at 500 µg/mL in the assay with Botrytis cinerea was determined as 67.5%; in the assay on Sclerotinia sclerotiorum it was 23%; in the assay with Rhizoctonia solani it was 5%; with Corynespora cassiicola it was 52.4%; with Fusarium oxysporum, 84%.
On the same counts, the results for `CCCc1nnc(NC(=O)C2CC2)s1` are 57.9%, 40%, 35%, 46.6% and 1%.
On the same counts, the results for `O=C(Nc1nnc(-c2ccc(Cl)cc2)s1)C1CC1` are 13.5%, 23.9%, 62%, 19.7% and 28%.
Turning to `Cc1cccc(-c2nnc(NC(=O)C3CC3)s2)c1`, the inhibition at 500 µg/mL with Botrytis cinerea was 90.7%; in the assay on Sclerotinia sclerotiorum it was 20%; in the assay with Rhizoctonia solani it was 39%; in the assay with Corynespora cassiicola, 8.38%; in the assay with Fusarium oxysporum it was 11%.
On the same counts, the results for `CCc1nnc(NC(=O)C2CC2)s1` are 32.1%, 51.7%, 23%, 49.7% and 10%.
On the same counts, the results for `O=C(Nc1nnc(-c2ccccc2F)s1)C1CC1` are 67.5%, 23%, 5%, 68.3% and 84%.
Regarding `O=C(Nc1nnc(-c2ccccc2)s1)C1CC1`, the inhibition at 500 µg/mL was found to be 80.5% in the assay with Botrytis cinerea; 24% in the assay on Sclerotinia sclerotiorum; 9% in the assay with Rhizoctonia solani; 17.4% with Corynespora cassiicola; 16% in the assay on Fusarium oxysporum.
In the case of `CCCCc1nnc(NC(=O)C2CC2)s1`, the inhibition at 500 µg/mL is 26% in the assay on Botrytis cinerea; 10.3% in the assay on Sclerotinia sclerotiorum; 44% in the assay with Rhizoctonia solani; 21.9% in the assay with Corynespora cassiicola; 2% with Fusarium oxysporum.
On the same counts, the results for `Cc1ccccc1-c1nnc(NC(=O)C2CC2)s1` are 75.1%, 37.5%, 36%, 50.8% and 21%.
On the same counts, the results for `O=C(Nc1nnc(-c2ccccc2Cl)s1)C1CC1` are 35.1%, 25.5%, 44%, 21.4% and 91%.
In the case of `N#Cc1c(Cl)c(Cl)c(Cl)c(C#N)c1Cl` [CHLOROTHALONIL], the inhibition at 500 µg/mL with Corynespora cassiicola was 86.4%.
For `O=C1CCC(=O)N1c1cc(Cl)cc(Cl)c1` [DIMETHACHLON], the inhibition at 500 µg/mL in the assay on Sclerotinia sclerotiorum stood at 96.7%.
`Cc1cc(C)nc(Nc2ccccc2)n1` [PYRIMETHANIL]: the inhibition at 500 µg/mL with Botrytis cinerea amounted to 99.2%.
With `COC(=O)NC(=S)Nc1ccccc1NC(=S)NC(=O)OC` [THIOPHANATE METHYL], the inhibition at 500 µg/mL in the assay on Fusarium oxysporum came out at 97%.

As a reminder, the inhibition is the change of the read-out against control, counted positive when it falls.
